In ChEMBL document CHEMBL1799923, “Design, synthesis, and biological activities of closantel analogues: structural promiscuity and its impact on Onchocerca volvulus” (J Med Chem, 2011):
Calls of active or inactive are those of the source.

Columns and labels:
HEK-293T [1] = test: Protonophoric activity in human HEK293T cells assessed as mitochondrial membrane depolarization at 200 uM after 10 mins by flow cytometric analysis; format: functional, cell-based
Outline: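 HEK-293T/17 cells trypsinized and resuspended at 1 × 10^6 cells/mL in PBS. Compound exposure is 10 min at 37 °C, with valinomycin as the depolarization control. JC-1 is then added for another 10 min at 37 °C. Cells are washed and analysed by flow cytometry in the green (FITC) and red (PE) channels for mitochondrial membrane polarization.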

Onchocerca volvulus [2] = test: Antiparasitic activity against Onchocerca volvulus assessed as larval toxicity at 100 uM after 6 days by using inverted microscopic analysis; format: functional, organism-based
Onchocerca ochengi [3] = test: Antiparasitic activity against Onchocerca ochengi assessed as effect on microfilarial mobility at 5 ug/ml measured every 24 hrs for 120 hrs by inverted microscopic analysis; format: functional
Outline: (§1)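 Microfilariae isolated from cattle skin snips; ≥15 per well cocultured on a confluent monkey kidney epithelial feeder layer in RPMI-1640 complete medium (25 mM HEPES, 5% newborn calf serum, pH 7.4) with compound, 37 °C, 5% CO2, 5 days, no medium change. Motility scored by inverted microscope every 24 h. Viability checked at 120 h. Duplicate wells. Active = 100% motility loss versus control.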

Onchocerca volvulus [4] = test: Antiparasitic activity against Onchocerca volvulus assessed as inhibition of L3 to L4 larval molting at 25 uM after 6 days by using inverted microscopic analysis; format: functional, organism-based
Outline: (§2)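 Cryopreserved L3 thawed at 37 °C and washed. 5–10 larvae per well in complete medium with 20% heat-inactivated FCS plus 1.5 × 10^5 normal PBMCs. 10 wells per treatment. Compounds tested singly or as a 1:1 pair. DMSO and medium controls included. Incubated at 37 °C, 5% CO2. Molting scored on day 6 by inverted microscope as L4 plus empty L3 cast. Reported as percent molting.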

Chitinase = molecular target: T1, Chitinase (Onchocerca volvulus, UniProt Q25615); test: Inhibition of Onchocerca volvulus L3 larvae chitinase using 4-methylumbelliferyl-N,N',N''-beta-chitotrioside as a profluorescent substrate after 10 mins by fluorometric analysis
T1 sequence (Q25615 whole entry): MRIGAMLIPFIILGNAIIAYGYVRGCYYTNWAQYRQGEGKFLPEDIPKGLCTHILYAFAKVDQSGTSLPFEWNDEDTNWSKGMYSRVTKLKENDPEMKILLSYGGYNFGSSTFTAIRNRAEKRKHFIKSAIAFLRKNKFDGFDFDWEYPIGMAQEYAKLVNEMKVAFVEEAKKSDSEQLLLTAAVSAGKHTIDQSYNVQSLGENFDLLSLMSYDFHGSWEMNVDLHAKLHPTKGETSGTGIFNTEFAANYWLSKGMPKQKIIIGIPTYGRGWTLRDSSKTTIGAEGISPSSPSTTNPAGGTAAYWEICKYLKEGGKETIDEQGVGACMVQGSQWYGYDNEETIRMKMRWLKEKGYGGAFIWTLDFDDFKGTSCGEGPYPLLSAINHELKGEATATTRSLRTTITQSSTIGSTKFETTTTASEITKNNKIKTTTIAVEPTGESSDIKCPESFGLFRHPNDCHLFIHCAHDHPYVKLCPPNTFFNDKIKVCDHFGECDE
Outline: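 OvCHT1 (1.25 units) with 20 μM 4-methylumbelliferyl-N,N',N''-β-chitotrioside in 200 mM NaCl, 20 mM Na3PO4 (pH 6.0), 1.0 mM EDTA and 0.5% DMSO at 37 °C. Screening used 25 μM compound, with a no-compound blank. Fluorescence increase is read over 10 min (ex 350 nm, em 440 nm). Triplicate reactions.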

Onchocerca ochengi [5] = test: Antiparasitic activity against Onchocerca ochengi assessed as effect on microfilarial mobility at 10 ug/ml measured every 24 hrs for 120 hrs by inverted microscopic analysis; format: functional; outline: as §1
Onchocerca volvulus [6] = test: Antiparasitic activity against Onchocerca volvulus assessed as inhibition of L3 to L4 larval molting at 50 uM after 6 days by using inverted microscopic analysis; format: functional, organism-based; outline: as §2
HEK-293T [7] = test: Protonophoric activity in human HEK293T cells assessed as mitochondrial membrane depolarization at 50 uM after 10 mins by flow cytometric analysis; format: functional, cell-based
Outline: (§3)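 HEK-293T/17 cells were trypsinized and resuspended at 1 × 10^6/mL in PBS. They were exposed to 50 μM compound (valinomycin control 200 nM) for 10 min at 37 °C, then stained with the JC-1 potential probe for 10 min at 37 °C. Cells were washed and analysed by flow cytometry using FL-1 green and FL-2 red channels.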

Onchocerca volvulus [8] = test: Antiparasitic activity against Onchocerca volvulus assessed as inhibition of L3 to L4 larval molting at 100 uM after 6 days by using inverted microscopic analysis; format: functional
Outline: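 Cryopreserved O. volvulus L3 larvae thawed at 37 °C, washed in NCTC/IMDM (1:1) with glutamine, penicillin and streptomycin, then set at […] worms per well in complete medium with 20% heat-inactivated FCS. Each well received 1.5 × 10^5 normal PBMCs; 10 wells per treatment, with DMSO and medium controls. Incubated at 37 °C in 5% CO2 for 6 days. Molting is scored by inverted microscopy as L4 larvae plus empty L3 casts.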

HEK-293T [9] = test: Protonophoric activity in human HEK293T cells assessed as mitochondrial membrane depolarization at 50 uM after 10 mins by flow cytometric analysis relative to closantel; format: functional, cell-based; outline: as §3
HEK-293T [10] = test: Protonophoric activity in human HEK293T cells assessed as mitochondrial membrane depolarization at 50 uM after 10 mins by flow cytometric analysis relative to valinomycin; format: functional, cell-based; outline: as §3

Compound	motility % at 5 µg/mL (Onchocerca ochengi [3])	IC50 (Chitinase)	motility % at 10 µg/mL (Onchocerca ochengi [5])	other results
CC(C)[C@@H]1NC(=O)[C@H](C)OC(=O)[C@@H](C(C)C)NC(=O)[C@@H](C(C)C)OC(=O)[C@H](C(C)C)NC(=O)[C@H](C)OC(=O)[C@@H](C(C)C)NC(=O)[C@@H](C(C)C)OC(=O)[C@H](C(C)C)NC(=O)[C@H](C)OC(=O)[C@@H](C(C)C)NC(=O)[C@@H](C(C)C)OC1=O	–	–	–	Activity (HEK-293T [1]): Active
O=C(Nc1ccc(I)cc1)c1cc(I)cc(I)c1O	100%	630 nM	100%	Activity (Onchocerca volvulus [2]): inactive; inhibition (Onchocerca volvulus [4]): inactive; inhibition (Onchocerca volvulus [6]): inactive; Activity (HEK-293T [7]): inactive; inhibition (Onchocerca volvulus [8]): Active
O=C(Nc1ccc(Cl)cc1)c1cc(Br)cc(Br)c1O	100%	–	35%	–
CC(C)c1ccc(NC(=O)c2cc(I)cc(I)c2O)cc1	100%	1600 nM	100%	–
O=C(Nc1ccccc1)c1cc(Br)cc(Br)c1O [METABROMSALAN]	100%	–	50%	–
O=C(Nc1ccc(F)cc1)c1cc(I)cc(I)c1O	100%	880 nM	100%	–
Cc1ccc(NC(=O)c2cc(C(C)C)cc(C(C)C)c2O)cc1	50%	–	25%	–
Cc1ccc(NC(=O)c2cc(Br)cc(Br)c2O)cc1	100%	–	100%	–
O=C(Nc1ccc(Cl)cc1)c1cc(I)cc(I)c1O	100%	5800 nM	0%	–
COc1ccc(NC(=O)c2cc(Cl)cc(Cl)c2O)cc1	100%	–	50%	–
COc1ccc(NC(=O)c2cc(Br)cc(Br)c2O)cc1	100%	5500 nM	50%	–
Cc1ccc(NC(=O)c2cc(I)ccc2O)cc1	50%	–	21%	–
COc1ccc(NC(=O)c2cc(C(C)C)cc(C(C)C)c2O)cc1	50%	–	25%	–
COc1ccc(NC(=O)c2cc(I)ccc2O)cc1	100%	–	100%	–
O=C(Nc1ccccc1)c1cc(I)ccc1O	100%	–	25%	–
O=C(Nc1ccc(Cl)cc1)c1cc(Cl)cc(Cl)c1O	100%	12400 nM	29%	–
O=C(Nc1ccc(Cl)cc1)c1cc(I)ccc1O	100%	–	100%	–
Cc1ccc(NC(=O)c2cc(I)cc(I)c2O)cc1	100%	1700 nM	100%	–
CC(C)c1cc(C(=O)Nc2ccc(Cl)cc2)c(O)c(C(C)C)c1	100%	–	100%	Activity (HEK-293T [9]): Active; Activity (Onchocerca volvulus [2]): inactive; Activity (HEK-293T [10]): Active; inhibition (Onchocerca volvulus [4]): inactive; inhibition (Onchocerca volvulus [6]): inactive; inhibition (Onchocerca volvulus [8]): Active
Cc1ccc(NC(=O)c2cc(Cl)cc(Cl)c2O)cc1	100%	–	50%	–
Cc1cc(C(C#N)c2ccc(Cl)cc2)c(Cl)cc1NC(=O)c1cc(I)cc(I)c1O (stereo not given) [CLOSANTEL]	100%	1600 nM	0%	Activity (Onchocerca volvulus [2]): inactive; Ki (Chitinase): 468 nM; inhibition at 100 µM (Onchocerca volvulus [8]; 144 h): 97.6%
COc1ccc(NC(=O)c2cc(I)cc(I)c2O)cc1	100%	8700 nM	100%	–
O=C(Nc1ccccc1)c1cc(I)cc(I)c1O	100%	–	100%	–
CC(C)c1cc(C(=O)Nc2ccccc2)c(O)c(C(C)C)c1	100%	–	50%	–
O=C(Nc1ccccc1)c1cc(Cl)cc(Cl)c1O	100%	–	25%	–
O=C(Nc1ccc(Br)cc1)c1cc(I)cc(I)c1O	100%	680 nM	100%	–
